High-throughput results from PubChem BioAssay.
A selection: hits, their analogues and other compounds. The true share with any hit is near 1.6%.
RBBP9 inh: inhibitors of human serine hydrolase RBBP9; O75884; recombinant RBBP9, FP-Rh probe fluorescence polarization; inhibition, % at 7.94 µM; 220,000 tested, 0.2% active; AID 1515;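 active = inhibition above the campaign mean of all tested compounds plus 3 SD, cut at about 14% in these data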;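 also: plate controls were DMSO wells with RBBP9 for no effect and wells lacking RBBP9 protein for full effect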
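Measured by: FP readout at 525/598 nm; material: recombinant human RBBP9; also added: Serine-hydrolase probe FP-Rh, 375 nM pre-mixing; medium: Tris buffer pH 8.0, NaCl, Pluronic; replication: one well per compound; doses: one concentration, 7.94 µM nominal, 0.794% DMSO; timing: preincubation 30 min plus labeling 45 min at 25 °C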
PABP FP inh: blocks human PABP binding to poly(A) RNA; P11940; fluorescence polarization; calls only at 35 µM; 290,000 tested, 1% active; AID 2014;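 also: calls also rest on retests at 20 µM and on dose response follow-up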
Target sequence (P11940 whole entry, looked up): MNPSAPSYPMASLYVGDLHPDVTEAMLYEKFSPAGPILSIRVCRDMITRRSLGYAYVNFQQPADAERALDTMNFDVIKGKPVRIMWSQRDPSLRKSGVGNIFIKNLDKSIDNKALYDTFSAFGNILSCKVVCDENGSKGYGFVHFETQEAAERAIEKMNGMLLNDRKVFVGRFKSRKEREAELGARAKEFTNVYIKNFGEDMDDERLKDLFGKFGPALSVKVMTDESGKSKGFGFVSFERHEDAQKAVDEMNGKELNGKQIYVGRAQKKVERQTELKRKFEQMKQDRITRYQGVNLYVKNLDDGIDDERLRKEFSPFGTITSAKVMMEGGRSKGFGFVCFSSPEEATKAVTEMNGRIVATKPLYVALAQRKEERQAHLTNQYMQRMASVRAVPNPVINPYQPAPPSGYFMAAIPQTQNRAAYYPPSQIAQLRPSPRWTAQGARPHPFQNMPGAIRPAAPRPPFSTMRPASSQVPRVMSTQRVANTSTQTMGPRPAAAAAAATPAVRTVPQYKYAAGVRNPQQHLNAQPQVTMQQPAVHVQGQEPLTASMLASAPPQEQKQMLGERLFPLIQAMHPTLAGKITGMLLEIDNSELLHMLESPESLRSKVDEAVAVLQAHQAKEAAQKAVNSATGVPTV
MLLE-PAM2 inh: blocks PAM2 peptide binding to the PABP1 MLLE domain | P11940 | GST-MLLE / FITC-PAM2 fluorescence polarization | inhibition, % at 20 µM | 360,000 tested, 0.36% active; in the data active = inhibition above about 35%, passing the limit was not always enough;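 also: plate controls were DMSO wells with GST-MLLE for no effect and wells lacking GST-MLLE protein for full effect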
TCR-CD3 inh: human TCR-CD3 binding inhibition; TAMRA-labeled TCR probe fluorescence, biochemical; inhibition, % at 9.4 µM; 360,000 tested, 0.37% active; AID 651800; in the data active = inhibition above about 19%;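 also: recombinant mutant TCR 2C K166C tagged with TAMRA read by polarization; 0% = receptor in buffer alone and 100% = receptor with positive control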
eIF4H FP inh: inhibitors of RNA binding by human eIF4H; inhibition, % at 35 µM; 290,000 tested, 0.94% active; eIF4H fluorescence polarization binding assay;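 also: calls also rest on retests at 20 µM and on dose response follow-up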
* marks the source's active call; other numbers are inactive results; i = inactive; ? = inconclusive; . = no result shown; + = active, no number; ! = a repeat was not active. Unless noted, no rule for the calls is given here.

SMILES	RBBP9 inh	PABP FP inh	MLLE-PAM2 inh	TCR-CD3 inh	eIF4H FP inh
O=c1ccc2c(-c3ccccc3)c3ccc(O)cc3oc-2c1	.	?	i	-40	?
C[C@H]1Cn2cnc(C(=O)N3CCN(C(=O)OC(C)(C)C)CC3)c2C(=O)N1	.	.	.	-1	.
Oc1ccc(NCc2ccc(OCc3ccccc3)cc2)cc1	.	i	0	30*	34
O=C(N/N=C/C=C/c1ccco1)c1ccccc1Cl	-10	+	0	-2	78*
C=CCN=C1NC(c2cccc(F)c2)C(C(=O)OC)=C(C)N1Cc1cccc(C(F)(F)F)c1 (stereo not given)	.	.	.	2	.
COc1ccccc1Nc1ccc2c(O)cc(S(=O)(=O)O)cc2c1	.	.	6	40*	.
Cc1ccc(-c2nn(-c3ccccc3)cc2C=C2SC(=S)N(CCS(=O)(=O)O)C2=O)cc1	.	.	6	4	.
N#CC1=C(N)N=C(SCc2cccc3ccccc23)C(C(N)=O)C12CCCCC2 (stereo not given)	2	i	40*	-5	-8
COC/C=C/C1=CC2=CC(=O)C(C)(OC(=O)c3cnc4ccccc4n3)C(=O)C2=CN1c1ccc(CO)cc1 (stereo not given)	.	+	.	.	102*
O=S(=O)(O)c1cc(O)c2ccc(Nc3ccccc3)cc2c1	.	.	13	35*	.
O=C(CSc1ccc(Cl)cc1)c1ccco1	-2	+	32	.	87*
N#Cc1c(NC(=O)c2ccco2)sc2c1CCC2	.	+	17	10	74*
COc1ccc(N2C(=O)CSC2c2ccc(F)cc2)cc1 (stereo not given)	.	i	-6	4	-5
COc1ccccc1-c1cccc2c3c([nH]c12)[C@@H]1C[C@H]2[C@@H](C(=O)N1CC3)[C@H](C)ON2C	.	.	.	4	.
O=C1N/C(=C/c2cccn2-c2ccccc2)C(=O)N1Cc1ccc(F)cc1	-9	+	-10	3	+
COc1ccc(CC(=O)NCC2CCN(C(=O)C(=O)c3cc4ccccc4o3)CC2)cc1	.	.	.	4	.
Cc1ccc(Cn2ccsc2=NC(=O)CCl)cc1	-4	i	14	11	-1
CCOC(=S)SCc1cn2cccc(C)c2n1	4	i	39*	6	56
Cc1ccc(C(=O)Nc2nc3ccccc3c(=O)s2)cc1	-6	i	46*	-2	4
CCOc1ccc(C2C(C#N)=C(N)N(c3sc4c(c3C#N)CCCC4)C3=C2C(=O)CCC3)cc1 (stereo not given)	-12	+	-24	-17	?
O=C(NNC(=O)c1cccc2ccccc12)c1ccc(Cl)cc1Cl	.	.	-13	7	.
Cc1ccc(/C=C(\C#N)c2nn(-c3ccccc3)c(N)c2C#N)cc1	-6	i	-11	4	-13
CC(C)C[C@H]1CN([C@@H](Cc2ccccc2)CN2CCC[C@H]2CN2C(=O)C(=O)NC[C@@H]2Cc2ccccc2)C(=O)C(=O)N1CC1CCCCCC1	.	.	.	-5	.
O=S(=O)(O)c1cc(O)c2cc(Nc3ccccc3)ccc2c1	.	.	46*	19*	.
CCC(=O)Nc1ccc(NC(=S)NC(=O)/C=C/c2ccco2)cc1	.	i	9	-2	11
SMILES	RBBP9 inh	PABP FP inh	MLLE-PAM2 inh	TCR-CD3 inh	eIF4H FP inh
O=C(NN=Cc1c(O)ccc2ccccc12)c1ccncc1	.	.	-61	-4	.
O=C(CSc1nnc(COc2ccccc2)n1Cc1ccco1)NCc1ccco1	5	+	-86	8	50*
CCN=C1NC(CCc2ccccc2)C(C(=O)OC)=C(C)N1Cc1ccc(C(F)(F)F)cc1 (stereo not given)	.	.	.	3	.
CCCCCc1c(O)nc(SCCN(C)C)[nH]c1=O	-3	i	2	7	-8
Cc1ccc(-n2c(C)cc(C(=O)CN3CCOCC3)c2C)cc1C	-7	+	-6	2	+
Cc1sc2ccc3sccc3c2[n+]1C	-9	+	-34	1	7
Cn1c(SCC(=O)N/N=C/C=C\c2ccco2)nc2ccccc21	-13	+	-14	17	90*
O=C(CC(Sc1ccc(Br)cc1)C(=O)O)c1ccc(F)cc1 (stereo not given)	.	i	39*	11	-2
COc1ccc2c(C#N)c3ccccn3c2c1	-5	i	54*	5	17
CCn1c(SCC(=O)N/N=C/c2c[nH]c3ccccc23)nnc1-c1ccc(C)cc1	-9	i	-60	3	-4
COC(=O)C1=C(C)N(Cc2ccccc2C(F)(F)F)C(=NCc2ccc3c(c2)OCO3)NC1CCc1ccccc1 (stereo not given)	.	.	.	1	.
C[C@H]1CN([C@@H](C)CO)C(=O)c2c(c3ccccc3n2C)-c2ccccc2CO[C@H]1CN(C)C(=O)Nc1cccc(F)c1	.	.	.	4	.
COc1cc(CNc2ccc(O)cc2)cc(Br)c1OCc1ccccc1	-1	i	-3	22*	7
COC(=O)C1=C(C)N(Cc2ccccc2C(F)(F)F)C(=NCc2ccccc2)NC1c1ccc(F)cc1 (stereo not given)	.	.	.	7	.
COc1ccccc1CNC(=O)COc1cc(O)c2c(c1)OC(C)(C)CC2=O	.	.	-4	3	.
CC1=C(C(=O)Nc2cc(-c3cccc(F)c3)[nH]n2)C2(CCCCC2)OC1=O	-3	+	6	1	55*
COC(=O)c1cc(-c2ccccc2)sc1NC(=O)CN1C(=O)c2ccccc2C1=O	-9	i	36*	-5	-8
COc1cccc(C(=O)N[C@H](C(=O)N2CCC[C@H]2C(=O)NCCc2ccccc2Cl)C(C)C)c1	.	.	.	6	.
CN1OC[C@@H]2CN(C(=O)C3CCCCC3)[C@H](c3ccc(N4CCCCC4)cc3)C[C@@H]21	.	.	.	4	.
CCCCCCCCCCCCCCCC[n+]1ccc(/C=N/O)cc1	40*	i	4	3	13
Cc1ccccc1Cn1ccc(NC(=O)c2cc3ncc(Br)cn3n2)n1	-1	i	-2	8	53*
CC(Nc1cc(N2CCN(S(=O)(=O)N(C)C)CC2)ccc1[N+](=O)[O-])c1ccccc1 (stereo not given)	-4	+	4	0	77*
Cc1ccc(CNc2ccc3c(c2)OCO3)cc1	-4	?	69	.	?
CCCC(=O)Nc1ccc(N2CCCCC2)cc1	-13	i	-13	-6	-10
O=C(Cn1c(=O)n(Cc2ccco2)c(=O)c2c3c(sc21)CCCC3)Nc1ccccc1	-34	i	-5	-4	-15
CN(C)C(=O)N1CCN(C(=O)[C@H](CCc2ccccc2)NC(=O)[C@H]2O[C@@H](n3cnc4c(N)ncnc43)[C@H](O)[C@@H]2O)CC1	.	.	.	4	.
O=C(NCc1ccncc1)c1cccc(S(=O)(=O)NCc2ccccc2)c1	.	+	5	-10	13
Cc1ccc(C)n1-c1ccc(N2CCOCC2)nc1	1	+	28	.	71*
